The source of these data is ChEMBL document CHEMBL1126988, “Quinolone antibacterials containing the new 7-[3-(1-aminoethyl)-1- pyrrolidinyl] side chain: the effects of the 1-aminoethyl moiety and its stereochemical configurations on potency and in vivo efficacy” (J Med Chem, 1993).

≈ marks a conversion by molar mass, not a printed value.

As a reminder, the MIC is the lowest concentration found to suppress growth.

Assay [1] concerns Escherichia coli. Kind of assay: Antibacterial activity in vitro against Escherichia coli Vogel. Format: functional. As to conditions: Escherichia coli; read-out: MIC. In short, it runs like this: (§1)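 Standard microtitration broth assay against a panel of 10 Gram-positive and Gram-negative organisms. MIC read in µg/mL and averaged over multiple experiments.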
The test system of assay [2] is Escherichia coli. Kind of assay: Antibacterial activity against Escherichia coli Vogel after oral administration in mouse. Type of assay: functional. Conditions: Escherichia coli, po; read-out: PD50.
The subject of assay [3] is Escherichia coli. The experiment in a line: Antibacterial activity against Escherichia coli Vogel after subcutaneous administration in mouse. Type of assay: functional. As to conditions: Escherichia coli, sc; read-out: PD50.
Assay [4] deals with Enterobacter cloacae. Kind of assay: Minimum inhibitory concentration in vitro against Enterobacter cloacae MA 2646. Type of assay: functional. As to conditions: Enterobacter cloacae; read-out: MIC.
Assay [5] deals with Enterococcus faecalis. Kind of assay: Minimum inhibitory concentration was evaluated in vitro against Enterococcus faecalis MGH-2. Type of assay: functional. The essentials: as §1
Assay [6] has as its system Klebsiella pneumoniae. Kind of assay: Minimum inhibitory concentration was evaluated in vitro against Klebsiella pneumoniae MGH2. Format: functional. As to conditions: Klebsiella pneumoniae; read-out: MIC. The essentials:
as §1

Assay [7] is filed under the species Mus musculus. Kind of assay: Compounds were evaluated for phototoxicity no-effect dose in mouse. Type of assay: functional. The essentials: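 Depilated female CD-1 mice, five per dose plus controls. Animals are dosed orally and then exposed daily to UV-A (320–400 nm) for 3 h, for up to 4 days or until a definite positive response. Redness or erythema relative to controls, read 24 h after irradiation, counts as positive. Reported as the highest dose with no effect (mg/kg).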

In assay [8] the test system is Providencia rettgeri. Kind of assay: Minimum inhibitory concentration was evaluated in vitro against Providencia rettgeri M1771. Format: functional. As to conditions: Providencia rettgeri; read-out: MIC. In short, it runs like this:
as §1

Assay [9] deals with Pseudomonas aeruginosa. Kind of assay: Minimum inhibitory concentration was evaluated in vitro against Pseudomonas aeruginosa UI-18. As to conditions: Pseudomonas aeruginosa; read-out: MIC. Format: functional. The essentials: as §1
The test system of assay [10] is Staphylococcus aureus. Kind of assay: Minimum inhibitory concentration was evaluated in vitro against Staphylococcus aureus H 228. As to conditions: Staphylococcus aureus; read-out: MIC. Format: functional. The essentials: as §1
Assay [11] concerns Staphylococcus aureus. Kind of assay: Minimum inhibitory concentration was evaluated in vitro against Staphylococcus aureus UC 76. Type of assay: functional. In short, it runs like this: as §1
For assay [12], the system named is Streptococcus pneumoniae. Kind of assay: Minimum inhibitory concentration was evaluated in vitro against Streptococcus pneumoniae SV-1. Type of assay: functional. In short, it runs like this:
as §1

Assay [13] has as its system Streptococcus pyogenes. The experiment in a line: Antibacterial activity measured as mouse protection against Streptococcus pyogenes C 203 after subcutaneous administration. As to conditions: for ED50: Streptococcus pyogenes, C 203, sc, read-out: PD50. Format: functional.
Assay [14] in a line: Clonogenic cytotoxicity against hamster V-79 cells. Type of assay: functional, Cricetulus griseus, V79. The essentials:
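Chinese hamster V-79 cells grown overnight, then drug-treated for 3 h at 37 °C. Medium is replaced with fresh medium and cells are incubated 5 days to allow colony formation. IC50 (µg/mL) is the concentration inhibiting colony formation by 50% relative to control.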

The test system of assay [15] is Streptococcus pyogenes. Kind of assay: Compounds were evaluated in vivo for antibacterial activity for mouse protection against Streptococcus pyogenes C 203 after oral administration. Type of assay: functional. Conditions: for ED50: Streptococcus pyogenes, C 203, po, read-out: PD50.
For assay [16], the system named is Streptococcus pyogenes. The experiment in a line: Minimum inhibitory concentration was evaluated in vitro against Streptococcus pyogenes C 203. Format: functional. The essentials:
as §1

Setting [17] is: Enterococcus faecalis, read-out: MIC.
Where [18] appears, read: Staphylococcus aureus, read-out: MIC.
The mark [19] stands for this setting: Streptococcus pneumoniae, read-out: MIC.
Where [20] appears, read: Streptococcus pyogenes, read-out: MIC.

`CCNC[C@@H]1CCN(c2c(F)cc3c(=O)c(C(=O)O)cn(CC)c3c2F)C1`: the MIC in [1] stood at 0.1 mg/L (≈ 0.264 µM); in assay [4] it was 0.2 mg/L (≈ 0.527 µM); in assay [5] (setting [17]), 0.1 mg/L (≈ 0.264 µM); in assay [6] it was 0.1 mg/L (≈ 0.264 µM); in assay [8], 0.2 mg/L (≈ 0.527 µM); in [9] it was 1.6 mg/L (≈ 4.22 µM). Besides, the MIC was determined as 0.05 mg/L (≈ 0.132 µM) in assay [10], 0.05 mg/L (≈ 0.132 µM) in [11] (setting [18]), 0.1 mg/L (≈ 0.264 µM) in [12] (setting [19]) and 0.1 mg/L (≈ 0.264 µM) in assay [16] (setting [20]). In addition, the ED50 in [2] was found to be 10 mg/kg; in assay [3], 3 mg/kg; in [13], 4 mg/kg; in [15] it was 10 mg/kg. The compound further returned a Dose in assay [7] of 1.5 mg/kg. This compound also displayed a Cytotoxicity in [14] of 190 µg/mL.

For the compound `Nc1c(F)c(N2CCC(N)C2)cc2c1c(=O)c(C(=O)O)cn2C1CC1` (stereo not given), the MIC is 0.013 mg/L (≈ 0.0375 µM) in assay [1]; 0.013 mg/L (≈ 0.0375 µM) in [4]; 0.1 mg/L (≈ 0.289 µM) in assay [5] (setting [17]); 0.025 mg/L (≈ 0.0722 µM) in assay [6]; 0.1 mg/L (≈ 0.289 µM) in assay [8]; 0.4 mg/L (≈ 1.15 µM) in assay [9]. For the same compound, the MIC in assay [10] was found to be 0.1 mg/L (≈ 0.289 µM); in assay [11] (setting [18]), 0.025 mg/L (≈ 0.0722 µM); in assay [12] (setting [19]), 0.025 mg/L (≈ 0.0722 µM); in assay [16] (setting [20]), 0.05 mg/L (≈ 0.144 µM). Moreover, the ED50 came to 8 mg/kg in assay [2], 1 mg/kg in assay [3], 6 mg/kg in [13] and 110 mg/kg in assay [15]. This compound also showed a Dose in [7] above 300 mg/kg. In assay [14], this compound yielded a Cytotoxicity of 12 µg/mL.

For the compound `CCn1cc(C(=O)O)c(=O)c2cc(F)c(N3CC[C@H]([C@@H](C)N)C3)c(F)c21` (mixture of isomers), the MIC was 0.05 mg/L in assay [1]; 0.05 mg/L in assay [4]; 0.013 mg/L in assay [5] (setting [17]); 0.1 mg/L in assay [6]; 0.2 mg/L in assay [8]; 0.8 mg/L in assay [9]. Also, the MIC in assay [10] turned out to be 0.025 mg/L; in [11] (setting [18]), 0.006 mg/L; in assay [12] (setting [19]), 0.003 mg/L; in assay [16] (setting [20]) it was 0.003 mg/L. The ED50 is 3 mg/kg in assay [2], 1 mg/kg in [3], 0.4 mg/kg in [13] and 1 mg/kg in assay [15]. Also, the Dose in [7] was below 10 mg/kg. In addition, in assay [14], the Cytotoxicity came to 9.8 µg/mL.

With `NC1CCN(c2nc3c(cc2F)c(=O)c(C(=O)O)cn3-c2ccc(F)cc2F)C1` (stereo not given) [TOSUFLOXACIN], the MIC in assay [1] worked out at 0.025 mg/L (≈ 0.0618 µM); in [4] it was 0.025 mg/L (≈ 0.0618 µM); in [5] (setting [17]) it was 0.1 mg/L (≈ 0.247 µM); in [6], 0.1 mg/L (≈ 0.247 µM); in assay [8], 0.1 mg/L (≈ 0.247 µM); in assay [9], 0.4 mg/L (≈ 0.989 µM). The MIC amounted to 0.05 mg/L (≈ 0.124 µM) in assay [10], 0.013 mg/L (≈ 0.0322 µM) in [11] (setting [18]), 0.05 mg/L (≈ 0.124 µM) in [12] (setting [19]) and 0.05 mg/L (≈ 0.124 µM) in assay [16] (setting [20]). Moreover, the ED50 in [2] came to 0.5 mg/kg; in [3], 0.2 mg/kg; in [13], 3 mg/kg; in [15], 5 mg/kg. This compound returned a Dose in assay [7] above 100 mg/kg. The compound also registered a Cytotoxicity in assay [14] of 120 µg/mL.

In the case of `CCN[C@@H](C)[C@@H]1CCN(c2nc3c(cc2F)c(=O)c(C(=O)O)cn3C2CC2)C1` (racemic), the MIC in [1] came out at 0.1 mg/L (≈ 0.257 µM); in assay [4], 0.1 mg/L (≈ 0.257 µM); in [5], 0.05 mg/L (≈ 0.129 µM); in [6] it was 0.2 mg/L (≈ 0.515 µM); in assay [8] it was 0.8 mg/L (≈ 2.06 µM); in [9] it was 1.6 mg/L (≈ 4.12 µM). Besides, the MIC in assay [10] was 0.1 mg/L (≈ 0.257 µM); in assay [11], 0.025 mg/L (≈ 0.0644 µM); in assay [12], 0.025 mg/L (≈ 0.0644 µM); in [16], 0.05 mg/L (≈ 0.129 µM). The ED50 came to 2 mg/kg in assay [2] and 1 mg/kg in assay [3]. In assay [7], this compound yielded a Dose below 30 mg/kg. In addition, the PD50 in assay [13] and in assay [15] was 2 mg/kg in each case. Besides, the Cytotoxicity in assay [14] was found to be 130 µg/mL.
